Our source for the Activity values is ChEMBL document CHEMBL1153629, “Antitumor activity of deoxypodophyllotoxin isolated from Anthriscus sylvestris: Induction of G2/M cell cycle arrest and caspase-dependent apoptosis” (2009).

Activity calls are given as the source filed them. The rule behind the calls is not given here.

The nature of assay [1]: Inhibition of tubulin polymerization by turbidity assay. The method, boiled down:
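Turbidity assay: tubulin in reaction buffer with GTP at 37 °C, test agent at 0.25 and 0.50 µM, taxol 0.1 µM as positive control. A340 read every 30 s for 60 min with gentle plate agitation.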

In assay [2] the test system is HeLa. Nature of the assay: Antiproliferative activity against human HeLa cells at 0.1 uM after 24 hrs. In kind it is functional, cell-based. An outline of the steps: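 HeLa cells grown in DMEM with FBS were seeded in 96-well plates and exposed for 12, 24 or 48 h to compound dissolved in DMSO (final DMSO under 0.1%). WST-8 (Cell Counting Kit-8) was added, and OD at 450 nm was read after 30 min. Survival was expressed as % of untreated control, in triplicate, with two further independent experiments.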

Assay [3] concerns HeLa. Nature of the assay: Cell cycle arrest in human HeLa cells assessed as accumulation at S phase at 0.5 uM after 12 hrs using propidium iodide staining by FACS analysis. In kind it is functional. The method, boiled down: (§1)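 HeLa cells grown in DMEM/FBS, 24 h to adhere, then given 0.5 µM from DMSO stock (DMSO <0.1% in medium). Harvested at 0, 12, 24 and 48 h, PBS-washed and fixed in 70% ethanol. Stained with 50 µg/ml propidium iodide plus 100 µg/ml RNase A at 37 °C in the dark for ≥3 h. Read by flow cytometry; sub-G1 fraction scored as apoptotic.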
On the technique in general: A flow cytometer gives signals particle by particle.

The test system of assay [4] is HeLa. Briefly: Cell cycle arrest in human HeLa cells assessed as accumulation at sub G1 phase at 0.5 uM after 12 hrs using propidium iodide staining by FACS analysis. In kind it is functional. The method, boiled down: as §1
Assay [5] deals with HeLa. Nature of the assay: Cell cycle arrest in human HeLa cells assessed as accumulation at G1 phase at 0.5 uM after 12 hrs using propidium iodide staining by FACS analysis. In kind it is functional. The method, boiled down: as §1
The test system of assay [6] is HeLa. Nature of the assay: Cell cycle arrest in human HeLa cells assessed as accumulation at G2 phase at 0.5 uM after 12 hrs using propidium iodide staining by FACS analysis. In kind it is functional. An outline of the steps:
as §1

Assay [7] deals with HeLa. Nature of the assay: Cell cycle arrest in human HeLa cells assessed as accumulation at sub G1 phase at 0.5 uM after 24 hrs using propidium iodide staining by FACS analysis. In kind it is functional. An outline of the steps: as §1
The subject of assay [8] is HeLa. Nature of the assay: Cell cycle arrest in human HeLa cells assessed as accumulation at G1 phase at 0.5 uM after 24 hrs using propidium iodide staining by FACS analysis. In kind it is functional. An outline of the steps: as §1
The test system of assay [9] is HeLa. Briefly: Cell cycle arrest in human HeLa cells assessed as accumulation at S phase at 0.5 uM after 24 hrs using propidium iodide staining by FACS analysis. In kind it is functional. The method, boiled down:
as §1

Assay [10] deals with HeLa. Briefly: Cell cycle arrest in human HeLa cells assessed as accumulation at G2 phase at 0.5 uM after 24 hrs using propidium iodide staining by FACS analysis. In kind it is functional. The method, boiled down:
as §1

The subject of assay [11] is HeLa. Briefly: Cell cycle arrest in human HeLa cells assessed as accumulation at sub G1 phase at 0.5 uM after 48 hrs using propidium iodide staining by FACS analysis. In kind it is functional. An outline of the steps:
as §1

In assay [12] the test system is HeLa. Briefly: Cell cycle arrest in human HeLa cells assessed as accumulation at G1 phase at 0.5 uM after 48 hrs using propidium iodide staining by FACS analysis. In kind it is functional. An outline of the steps:
as §1

For assay [13], the system named is HeLa. Briefly: Cell cycle arrest in human HeLa cells assessed as accumulation at S phase at 0.5 uM after 48 hrs using propidium iodide staining by FACS analysis. In kind it is functional. The method, boiled down: as §1
Assay [14] has as its system HeLa. Nature of the assay: Cell cycle arrest in human HeLa cells assessed as accumulation at G2 phase at 0.5 uM after 48 hrs using propidium iodide staining by FACS analysis. In kind it is functional. The method, boiled down:
as §1

Assay [15] relates to HeLa. Briefly: Inhibition of microtubule assembly in human HeLa cells assessed as loss of stabilization of microtubule bundles by immunofluorescence staining. In kind it is cell-based. An outline of the steps:
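HeLa cells given 0.25 µM for 24 h alongside DMSO vehicle and 0.1 µM taxol controls. Indirect immunofluorescence with anti-α-tubulin and an Alexa Fluor 488 secondary antibody; microtubule network imaged by spectral confocal microscopy.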

The subject of assay [16] is HeLa. Briefly: Induction of apoptosis in human HeLa cells assessed as fragmentation of chromosomal DNA by immunostaining method. In kind it is functional, cell-based. An outline of the steps: (§2)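 HeLa cells exposed to 0.5 µM for 48 h. Microtubules stained with anti-α-tubulin and an Alexa Fluor 488 secondary antibody, DNA with TO-PRO-3 iodide. Fragmented nuclei scored by confocal microscopy.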

Assay [17] relates to HeLa. Nature of the assay: Induction of apoptosis in human HeLa cells assessed as breakdown of nuclei by immunostaining method. In kind it is functional, cell-based. The method, boiled down: as §2
In assay [18] the test system is HeLa. Briefly: Induction of apoptosis in human HeLa cells assessed as caspase 3 cleavage at 0.5 uM. In kind it is functional, cell-based. To be noted: TDE = time-dependent effect. An outline of the steps:
(§3)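 HeLa cells treated with 0.5 µM for 0–48 h (sampled at 0, 3, 6, 12, 24, 48 h). Whole-cell lysates made in 20 mM HEPES pH 7.2, 1% Triton X-100, 10% glycerol, 150 mM NaCl, leupeptin, 1 mM PMSF. Lysates run on SDS–PAGE, immunoblotted with the indicated antibodies, GAPDH as loading control.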

The subject of assay [19] is HeLa. Nature of the assay: Cell cycle arrest at G2/M phase in human HeLa cells assessed as increase in cyclin B1 expression at 0.5 uM after 3 to 24 hrs by Western blot analysis. In kind it is functional, cell-based. The method, boiled down: as §3
The test system of assay [20] is HeLa. Briefly: Cell cycle arrest at G2/M phase in human HeLa cells assessed as decrease in cyclin A expression at 0.5 uM after 48 hrs by Western blot analysis. In kind it is functional, cell-based. An outline of the steps:
as §3

The test system of assay [21] is HeLa. Nature of the assay: Antiproliferative activity against human HeLa cells at 0.25 uM after 24 hrs. In kind it is functional, cell-based. An outline of the steps:
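HeLa cells in 96-well culture, treated for 12, 24 and 48 h, done in triplicate; after treatment, incubated 24 h more at 37 °C, 5% CO2. WST-8 (Cell Counting Kit-8) added, OD read at 450 nm after 30 min. Survival expressed relative to untreated cells; two further independent experiments.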

In assay [22] the test system is HeLa. Nature of the assay: Induction of apoptosis in human HeLa cells assessed as caspase 7 cleavage at 0.5 uM. In kind it is functional, cell-based. The following applies: TDE = time-dependent effect. The method, boiled down:
as §3

The test system of assay [23] is HeLa. Briefly: Induction of apoptosis in human HeLa cells assessed as PARP cleavage after 24 to 48 hrs by Western blot analysis. In kind it is functional, cell-based. An outline of the steps: as §3

Regarding `CC(=O)O[C@H]1C(=O)[C@@]2(C)[C@H]([C@H](OC(=O)c3ccccc3)[C@]3(O)C[C@H](OC(=O)[C@H](O)[C@@H](NC(=O)c4ccccc4)c4ccccc4)C(C)=C1C3(C)C)[C@]1(OC(C)=O)CO[C@@H]1C[C@@H]2O`, the outcome in assay [1] was inactive. The result with HeLa [2] was Active.

With `COc1cc([C@@H]2c3cc4c(cc3C[C@H]3COC(=O)[C@@H]32)OCO4)cc(OC)c1OC` [DESOXYPODOPHYLLOTOXIN], the Activity with HeLa [3] is reported as 28.9%; in the assay on HeLa [4] it was 0.2%; with HeLa [5] it was 12%; with HeLa [6], 58.9%; in the assay on HeLa [7] it was 4.5%; in the assay on HeLa [8], 3.5%. For the same compound, the Activity in the assay on HeLa [9] is 8.6%; with HeLa [10], 87.8%; with HeLa [11], 29.7%; in the assay with HeLa [12] it was 6.8%; in the assay with HeLa [13] it was 11%; in the assay on HeLa [14], 82.1%. Further, the Activity result was “Dose-dependent effect” in assay [1], “tde” in the assay with HeLa [18] and “tde” with HeLa [22]. For the same compound, in the assay on HeLa [15], the result was inactive. Besides, the result in the assay on HeLa [16], in the assay on HeLa [17], in the assay with HeLa [19], in the assay on HeLa [20], with HeLa [21] and with HeLa [23] was Active.
